This is an account of results in ChEMBL document CHEMBL2010740, “Synthesis and evaluation of 2-amido-3-carboxamide thiophene CB₂ receptor agonists for pain management” (Bioorg Med Chem Lett, 2012).

The nature of series [1]: AUC in rat at 10 umol/kg, po. The class given is ADME, organism-based. The following applies: plasma.
The test system of series [2] is Rattus norvegicus. Put plainly: Analgesic activity in rat incision model of post-operative pain assessed as reduction in paw withdrawal latency at 10 umol/kg, ip administered 90 mins post-surgical incision measured after 30 mins. It counts as functional. Details: scale not given: the % may be the effect or the level left.
In series [3] the test system is Rattus norvegicus. Put plainly: Neurotoxicity in rat assessed as decrease in spontaneous locomotory activity at 100 umol/kg, ip after 30 mins. The following applies: in vivo, 0.5 h. It counts as toxicity, organism-based. Details: scale not given: the % may be the effect or the level left. The procedure, abridged: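 Spontaneous horizontal locomotor activity in rats. Compound was given intraperitoneally 30 min before testing.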

A short description of series [4]: Plasma protein binding in rat. The class given is ADME, cell-free. The conditions noted are these: read-out: PPB (converted).
A short description of series [5]: AUC in rat at 10 umol/kg, ip. The class given is ADME, organism-based. The following applies: plasma.
Series [6] relates to Rattus norvegicus. The series can be described thus: Analgesic activity in ip dosed rat incision model of post-operative pain assessed as reduction in paw withdrawal latency administered 90 mins post-surgical incision measured after 30 mins. It counts as functional, organism-based.
A short description of series [7]: Cmax in rat at 10 umol/kg, ip. The class given is ADME, organism-based. Details: dose 10 umol/kg, route intraperitoneal. The conditions noted are these: in vivo.
The test system of series [8] is Rattus norvegicus. The series can be described thus: Analgesic activity in rat chronic constriction injury model of neuropathic pain assessed as reduction in mechanical allodynia at 30 umol/kg, ip administered 2 weeks post-surgery measured after 30 mins. Details: scale not given: the % may be the effect or the level left. The class given is functional.
Series [9] has as its system Rattus norvegicus. The series can be described thus: Analgesic activity in rat chronic constriction injury model of neuropathic pain assessed as reduction in mechanical allodynia at 10 umol/kg, ip administered 2 weeks post-surgery measured after 30 mins. More on the design: scale not given: the % may be the effect or the level left. The class given is functional.
In series [10] the test system is Rattus norvegicus. The series can be described thus: Analgesic activity in rat spinal nerve ligation model of neuropathic pain assessed as […] at 3 umol/kg, ip administered 2 weeks post-surgery measured after 30 mins. The class given is functional. More on the design: scale not given: the % may be the effect or the level left. Put shortly:
(§1)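 Rat spinal nerve ligation (Chung) neuropathic pain model. Dosing was intraperitoneal, two weeks after surgery and 30 min before testing. Read-out was mechanical allodynia (paw withdrawal threshold), given as a dose–response.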

For series [11], the system named is Rattus norvegicus. Put plainly: Analgesic activity in rat chronic constriction injury model of neuropathic pain assessed as reduction in mechanical allodynia at 3 umol/kg, ip administered 2 weeks post-surgery measured after 30 mins. The class given is functional. Details: scale not given: the % may be the effect or the level left.
Series [12] deals with T1, Cannabinoid receptor 2 (Rattus norvegicus, UniProt Q9QZN9).
T1 sequence (Q9QZN9 whole entry): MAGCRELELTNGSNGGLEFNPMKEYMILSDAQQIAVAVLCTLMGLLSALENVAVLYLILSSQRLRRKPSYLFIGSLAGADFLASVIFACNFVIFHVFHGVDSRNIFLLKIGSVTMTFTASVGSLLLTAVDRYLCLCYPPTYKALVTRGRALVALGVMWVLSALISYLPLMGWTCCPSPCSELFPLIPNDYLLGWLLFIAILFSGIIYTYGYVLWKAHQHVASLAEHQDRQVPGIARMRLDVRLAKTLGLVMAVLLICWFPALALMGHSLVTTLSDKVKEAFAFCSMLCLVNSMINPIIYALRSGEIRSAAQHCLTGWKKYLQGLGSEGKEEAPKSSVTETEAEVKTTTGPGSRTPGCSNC
The series can be described thus: Agonist activity at rat recombinant CB2 receptor expressed in HEK293 cells assessed as inhibition of forskolin-induced cAMP production after 20 mins by ELISA. The class given is functional, cell-based. Put shortly:
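cAMP assay in HEK 293 cells stably expressing the relevant CB receptor, with a fixed concentration of forskolin. cAMP was quantified by ELISA. Activation is given as percent of the CP-55,940 control response.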
On the technique in general: Changes in cAMP serve as a functional read-out for many G protein-coupled receptors.

Series [13] in a line: Half life in rat at 10 umol/kg, po. The conditions noted are these: in vivo. The class given is ADME, organism-based.
The target in series [14] is Cannabinoid receptor 2 (Homo sapiens, UniProt P34972). The series can be described thus: Displacement of [3H]CP-55940 from human recombinant CB2 receptor expressed in HEK293 cells after 90 mins. The class given is cell-based. Put shortly: (§2)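 Competitive binding: [³H]CP-55,940 displaced from membranes of HEK 293 cells stably transfected with human or rat CB₂, or CHO cells stably transfected with human or rat CB₁. Reported as pKi. Determinations >2 (duplicate of duplicate).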
Background: Loss of bound radioactivity is the signal in a displacement assay; it reports binding, not function.

The target of series [15] is T1, Cannabinoid receptor 2. Put plainly: Displacement of [3H]CP-55940 from rat recombinant CB2 receptor expressed in HEK293 cells after 90 mins. The class given is cell-based. The procedure, abridged: as §2
The subject of series [16] is Rattus norvegicus. The series can be described thus: Analgesic activity in rat complete Freund's adjuvant model of chronic inflammatory pain assessed as reduction in thermal hyperalgesia at 10 umol/kg, ip administered 48 hrs after CFA-challenge measured after 60 mins. It counts as functional. More on the design: scale not given: the % may be the effect or the level left.

Series [17] concerns Rattus norvegicus. The series can be described thus: Analgesic activity in rat spinal nerve ligation model of neuropathic pain assessed as […] at 30 umol/kg, ip administered 2 weeks post-surgery measured after 30 mins. It counts as functional. Details: scale not given: the % may be the effect or the level left. The procedure, abridged: as §1

A further series addresses Cannabinoid receptor 1 (Rattus norvegicus, UniProt P20272). Put plainly: Displacement of [3H]CP-55940 from rat recombinant CB1 receptor expressed in CHO cells after 90 mins. The class given is cell-based. The procedure, abridged:
as §2

The nature of series [18]: Half life in rat at 3 umol/kg, iv. It counts as ADME, organism-based. The conditions noted are these: in vivo.

Chain of Cannabinoid receptor 1 (P20272 whole entry): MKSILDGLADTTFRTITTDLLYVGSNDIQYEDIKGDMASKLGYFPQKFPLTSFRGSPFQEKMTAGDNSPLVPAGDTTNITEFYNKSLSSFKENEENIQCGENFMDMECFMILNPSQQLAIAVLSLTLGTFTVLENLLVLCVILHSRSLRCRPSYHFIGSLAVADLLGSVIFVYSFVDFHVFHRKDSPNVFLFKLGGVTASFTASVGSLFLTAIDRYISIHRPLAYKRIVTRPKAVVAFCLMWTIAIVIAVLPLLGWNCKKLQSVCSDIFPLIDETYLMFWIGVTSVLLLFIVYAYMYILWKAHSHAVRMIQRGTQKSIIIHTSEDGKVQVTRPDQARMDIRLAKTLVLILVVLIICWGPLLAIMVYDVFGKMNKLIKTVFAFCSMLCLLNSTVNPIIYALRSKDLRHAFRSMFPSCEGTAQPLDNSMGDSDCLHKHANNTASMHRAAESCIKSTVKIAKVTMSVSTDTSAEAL
Chain of Cannabinoid receptor 2 (Homo sapiens, UniProt P34972) (P34972 whole entry): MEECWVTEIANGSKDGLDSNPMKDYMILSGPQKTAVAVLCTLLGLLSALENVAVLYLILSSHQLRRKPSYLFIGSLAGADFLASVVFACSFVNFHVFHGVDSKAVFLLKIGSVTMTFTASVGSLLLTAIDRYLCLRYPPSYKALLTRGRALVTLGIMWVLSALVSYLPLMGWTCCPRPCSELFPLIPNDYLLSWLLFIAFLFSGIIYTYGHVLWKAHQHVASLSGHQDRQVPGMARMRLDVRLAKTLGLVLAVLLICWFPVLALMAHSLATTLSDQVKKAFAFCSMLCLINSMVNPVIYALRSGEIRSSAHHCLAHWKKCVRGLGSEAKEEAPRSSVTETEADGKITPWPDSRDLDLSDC

As usually defined, the AUC is concentration integrated over time. One may read the Cmax as the highest concentration seen after dosing. A word on the IC50: it is the concentration that gives 50% inhibition. Broadly, the half-life is the time needed for the level to fall by half in the phase considered. The Ki is a measure of affinity in units of concentration, obtained from inhibition or displacement. Turning to `CCCNC(=O)c1c(NC(=O)C23CC4CC(CC2C4)C3)sc2c1CCOC2`, the area under the curve (AUC) in [1] was 123 ng·h/mL; in series [5] it was 1020 ng·h/mL. Besides, the Activity was 45% in the series with Rattus norvegicus [2]; 83% with Rattus norvegicus [3]; “Dose-dependent effect” in the series with Rattus norvegicus [6]; 74% with Rattus norvegicus [8]; 55% in the series with Rattus norvegicus [9]; 8% in the series with Rattus norvegicus [10]. The values for the Activity in the series on Rattus norvegicus [11], in the series on Rattus norvegicus [16] and with Rattus norvegicus [17] were 22%, 74% and 60%, respectively. In addition, the fraction unbound in series [4] was 0.03. The Cmax in series [7] came to 150 ng/mL. Besides, on Cannabinoid receptor 2 [12], the IC50 is 9.33 nM. Moreover, the half-life is 1.6 h in series [13] and 1.5 h in series [18]. Further, the inhibition constant Ki on Cannabinoid receptor 2 [14] is 20.9 nM; on Cannabinoid receptor 2 [15], 33.9 nM; at Cannabinoid receptor 1, 302 nM.
